Data set [1] is described as follows: Apparent half life of the compound in 50% v/v human plasma by HPLC analysis. The note with it: 50% v/v plasma, read-out: t1/2(app). The data set is classed as ADME, cell-free. An outline of the steps: (§1)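 Rat or human plasma at 50% (v/v) was preincubated with BNPP, eserine, PMSF, EDTA or vehicle, then compound was added and kept at 37 °C. Aliquots taken at regular time points were quenched with 2 volumes of CH3CN, centrifuged, and analysed by RP-HPLC. Apparent t1/2 came from log[compound]-vs-time regression.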

The nature of data set [2]: Apparent Half life of the compound in 0.01 M phosphate-buffered saline at pH 7.4. Format: physicochemical. To be noted: read-out: t1/2(app). The method, boiled down: (§2)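 Compound (from DMSO stock; 1% DMSO final) incubated at 1–100 μM final at 37 °C with shaking, ionic strength 0.15 M, in 0.01 M PBS pH 7.4 or 0.01 M phosphate buffer pH 5.0. Aliquots taken over time were analysed by RP-HPLC. Apparent t1/2 came from pseudo-first-order rate constants (linear regression of log[compound] vs time), reported as mean ± SD of three experiments.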

Data set [3] can be described thus: Apparent Half life of the compound in 0.01 M phosphate buffer at pH 5 in presence of 3 mM DTT. The note with it: read-out: t1/2(app).
Data set [4] has as its target T1, N-acylethanolamine-hydrolyzing acid amidase (Rattus norvegicus, UniProt Q5KTC7).
T1 sequence (Q5KTC7 whole entry): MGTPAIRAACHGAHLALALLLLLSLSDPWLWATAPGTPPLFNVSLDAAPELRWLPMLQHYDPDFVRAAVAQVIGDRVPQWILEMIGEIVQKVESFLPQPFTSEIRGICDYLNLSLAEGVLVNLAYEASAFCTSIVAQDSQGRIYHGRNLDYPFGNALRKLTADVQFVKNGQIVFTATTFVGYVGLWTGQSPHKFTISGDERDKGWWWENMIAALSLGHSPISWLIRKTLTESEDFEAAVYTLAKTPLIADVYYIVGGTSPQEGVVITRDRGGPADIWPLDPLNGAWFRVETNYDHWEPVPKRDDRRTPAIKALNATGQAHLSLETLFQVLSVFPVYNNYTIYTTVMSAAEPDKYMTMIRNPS
The data set is described as follows: Inhibition of rat recombinant NAAA expressed in HEK293 cells using heptadecenoylethanolamide as substrate after 30 mins by LC/MS analysis. The data set is classed as cell-based. The method, boiled down:
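Recombinant rat NAAA incubated 30 min at 37 °C in 50 mM sodium hydrogen phosphate buffer pH 5.0 containing 0.1% Triton X-100, 3 mM DTT and heptadecenoylethanolamide substrate (50 mM as printed). The reaction was stopped with cold methanol containing 1 nmol heptadecanoic acid. Product was measured by LC/MS with negative ESI, selected ion monitoring at m/z 267.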

Data set [5] is described as follows: Apparent half life of the compound in 50% v/v rat plasma by HPLC analysis in presence of EDTA. Format: ADME, cell-free. The note with it: 50% v/v plasma, with EDTA, read-out: t1/2(app). The method, boiled down: as §1
Data set [6] concerns the target Albumin (Bos taurus, UniProt P02769). The data set is described as follows: Apparent half life of the compound in bovine serum albumin in phosphate-buffered saline at pH 7.4. The data set is classed as ADME. The note with it: cattle, read-out: t1/2(app). The method, boiled down: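 Compound incubated at 5–100 μM final (1% DMSO) at 37 °C in 20 mg/mL bovine serum albumin in PBS pH 7.4. Aliquots were quenched with 2 volumes of CH3CN, centrifuged, and analysed by RP-HPLC. Apparent t1/2 came from pseudo-first-order regression of log[compound] vs time.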

Data set [7] in a line: Apparent Half life of the compound in 0.01 M phosphate buffer at pH 5. The data set is classed as physicochemical. To be noted: read-out: t1/2(app). An outline of the steps:
as §2

Data set [8] is described as follows: Apparent half life of the compound in rat plasma by HPLC analysis. The data set is classed as ADME, cell-free. The note with it: read-out: t1/2(app) (converted). The method, boiled down:
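Pooled heparinized plasma from male Wistar rats was diluted to 80% (v/v) with PBS pH 7.4. Compound was added at 5–100 μM final (1% DMSO) and incubated at 37 °C with shaking. Aliquots were quenched with 2 volumes of CH3CN, centrifuged, and analysed by RP-HPLC. t1/2 came from log[compound]-vs-time regression, as mean ± SD of three experiments.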

A short description of data set [9]: Apparent half life of the compound in 50% v/v rat plasma by HPLC analysis in presence of BNPP. The data set is classed as ADME, cell-free. To be noted: 50% v/v plasma, with BNPP, read-out: t1/2(app). An outline of the steps:
as §1

Data set [10] can be described thus: Apparent half life of the compound in 50% v/v human plasma by HPLC analysis in presence of EDTA. Format: ADME, cell-free. The note with it: 50% v/v plasma, with EDTA, read-out: t1/2(app). The method, boiled down:
as §1

A short description of data set [11]: Apparent half life of the compound in 50% v/v human plasma by HPLC analysis in presence of BNPP. The data set is classed as ADME, cell-free. To be noted: 50% v/v plasma, with BNPP, read-out: t1/2(app). An outline of the steps: as §1
Data set [12] is described as follows: Apparent half life of the compound in 50% v/v rat plasma by HPLC analysis in presence of PMSF. The data set is classed as ADME, cell-free. To be noted: 50% v/v plasma, with PMSF, read-out: t1/2(app). The method, boiled down:
as §1

Data set [13] can be described thus: Apparent half life of the compound in 50% v/v rat plasma by HPLC analysis in presence of eserine. Format: ADME, cell-free. The note with it: 50% v/v plasma, with eserine, read-out: t1/2(app). The method, boiled down:
as §1

Data set [14] can be described thus: Apparent half life of the compound in 50% v/v human plasma by HPLC analysis in presence of eserine. The data set is classed as ADME, cell-free. The note with it: 50% v/v plasma, with eserine, read-out: t1/2(app). The method, boiled down:
as §1

A short description of data set [15]: Apparent half life of the compound in 50% v/v rat plasma by HPLC analysis. The note with it: 50% v/v plasma, read-out: t1/2(app). The data set is classed as ADME, cell-free. The method, boiled down: as §1
The nature of data set [16]: Apparent half life of the compound in 50% v/v human plasma by HPLC analysis in presence of PMSF. The note with it: 50% v/v plasma, with PMSF, read-out: t1/2(app). Format: ADME, cell-free. The method, boiled down: as §1

This is an account of results in ChEMBL document CHEMBL2062472, “N-(2-oxo-3-oxetanyl)carbamic acid esters as N-acylethanolamine acid amidase inhibitors: synthesis and structure-activity and structure-property relationships” (J Med Chem, 2012).

The structures appear in SMILES notation.

Chain of Albumin (P02769 whole entry): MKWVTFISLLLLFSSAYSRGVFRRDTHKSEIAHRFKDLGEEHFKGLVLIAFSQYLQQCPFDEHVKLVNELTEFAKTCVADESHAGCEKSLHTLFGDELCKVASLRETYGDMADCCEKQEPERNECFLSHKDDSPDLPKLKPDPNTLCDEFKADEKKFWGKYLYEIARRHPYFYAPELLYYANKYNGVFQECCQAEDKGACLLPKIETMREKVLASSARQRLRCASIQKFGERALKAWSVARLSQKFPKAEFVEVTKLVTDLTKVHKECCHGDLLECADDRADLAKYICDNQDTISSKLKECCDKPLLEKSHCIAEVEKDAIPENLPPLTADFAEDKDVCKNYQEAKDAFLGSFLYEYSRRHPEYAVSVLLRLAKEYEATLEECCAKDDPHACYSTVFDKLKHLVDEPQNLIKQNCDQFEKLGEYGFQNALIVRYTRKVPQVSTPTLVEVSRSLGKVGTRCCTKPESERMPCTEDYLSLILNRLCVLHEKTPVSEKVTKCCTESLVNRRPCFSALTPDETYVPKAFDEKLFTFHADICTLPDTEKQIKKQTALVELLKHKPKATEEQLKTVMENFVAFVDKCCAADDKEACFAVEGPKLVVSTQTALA

A word on the IC50: it is the concentration that inhibits the measured activity by half. In the case of `C[C@@H]1OC(=O)[C@@H]1NC(=O)OC(C)(C)C`, the half-life came to 2.99 min in [1]; 122 min in data set [2]; 147 min in data set [3]; 0.34 min in data set [5]; 129 min in [6]; 241 min in data set [7]. Besides, the half-life in data set [8] is 0.183 min; in [9], 3.29 min; in data set [10], 32 min; in data set [11], 4.7 min; in data set [12], 7.13 min; in data set [13], 4.19 min. In addition, the half-life in [14] stood at 13.8 min; in data set [15] it was 0.53 min; in data set [16] it was 11.5 min. The IC50 in [4] is 220 nM.
